Source: PubChem BioAssay (several laboratories)
Shown are actives, neighbours in structure and some others; about 2% of the full set was active somewhere.
CAL PDZ FP-1: inhibitors of human CAL PDZ peptide binding | purified CAL PDZ, TMR-peptide fluorescence polarization, 1 h | inhibition, % at 20 µM | hit rate 0.02% among 330,000 | AID 504414 | Q9HD26;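 active = highest replicate inhibition of at least 40%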
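Material – purified CerCALP PDZ construct · Detection – FP readout, S and P plane fluorescence · Measure – percent inhibition from loss of millipolarization · Controls – unlabelled peptide for full inhibition, DMSO wells as neutral · Probe or stimulus – TMR-labelled reporter peptide T*-PRC34 bound in PDZ groove · Times – 1 h at RT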
PKA-R2B activ: activators of human PKA-R2B complex. AID 504700. PKA-R2B holoenzyme dissociation, Cy5-IP20 fluorescence polarization; R2B truncated from residue 108, S112A mutant; 0% DMSO only, 100% 113 µM cGMP. activation, % at 11.4 µM. hit rate 0.079% among 340,000;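 active = activation above a cutoff set at the mean over all compounds plus 3 SD, cut at about 18% in these data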;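 note: higher means more holoenzyme dissociation and a rise in polarization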
CAL PDZ FP-2: CAL PDZ (human) peptide binding inhibition | purified CAL PDZ, TMR-peptide fluorescence polarization, 1 h | inhibition, % at 24.9 µM | hit rate 0.92% among 300,000 | Q9HD26 | AID 602252;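 active = mean inhibition of at least 30% with at least half of replicates also reaching 30%; inconclusive = no clear call, values can overlap the other calls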
PKA-R1A act: activators of PKA-R1A complex | PKA-R1A dissociation, Cy5-IP20 fluorescence polarization; scaled: DMSO 0%, 113 µM cGMP 100% | activation, % at 11.4 µM | hit rate 0.083% among 340,000;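 active = percent activation above the mean of all tested compounds plus 3 SD, cut at about 19% in these data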;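 note: higher means more PKAc released from R1A so a rise in polarization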
NTR1 ag: NTR1 (human) agonism; activation, % at 20 µM; AID 493036; NTR1-U2OS beta-arrestin-GFP spot imaging, agonist mode; hit rate 0.17% among 330,000;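 active = activation at or above 40% of the spot to cytoplasm intensity ratio, with at least 20 cells analyzed; inconclusive = wells under 20 cells, flagged as cytotoxic or low count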
Target sequence (P30989 whole entry, looked up): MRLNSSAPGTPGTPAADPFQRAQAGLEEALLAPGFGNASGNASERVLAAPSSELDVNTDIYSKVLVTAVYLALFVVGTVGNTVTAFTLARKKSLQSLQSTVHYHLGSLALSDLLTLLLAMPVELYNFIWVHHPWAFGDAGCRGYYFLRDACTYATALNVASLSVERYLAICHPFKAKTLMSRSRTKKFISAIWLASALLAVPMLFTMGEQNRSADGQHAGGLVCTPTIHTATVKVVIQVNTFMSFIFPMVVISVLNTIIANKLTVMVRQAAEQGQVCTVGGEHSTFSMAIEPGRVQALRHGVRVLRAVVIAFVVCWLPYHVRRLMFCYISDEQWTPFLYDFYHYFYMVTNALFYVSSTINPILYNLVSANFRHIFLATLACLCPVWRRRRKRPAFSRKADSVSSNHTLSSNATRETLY
dFosB act-1: enhances mouse delta FosB homodimer DNA binding; P13346; activation, % at 25 µM; purified delta FosB, TAMRA-CDK5 oligo fluorescence polarization; percent of positive-control signal above neutral wells; hit rate 0.99% among 340,000;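 active = mean activation above about 17%, with every replicate also reaching it, limit read from the data, passing the limit was not always enough; inconclusive = only one of the two conditions met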
dFosB act-2: delta FosB (mouse) homodimer activation; shares compounds with dFosB act-1; purified delta FosB, TAMRA-CDK5 oligo fluorescence polarization; normalised: neutral wells 0, positive control 100; activation, % at 24.9 µM; 2,400 tested, under 10 active;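 active = highest replicate activation at or above 34% and every replicate reaching that threshold; inconclusive = meets only one of the two criteria; inactive = meets neither criterion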;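 note: higher polarization means more probe DNA bound by delta FosB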
Of the large screens only hits and unclear results are named; the others gave an inactive call (follow-up assays come after a bar, where shown).

CCOc1ccc(-n2nnc3c(=O)n(CC(=O)NCc4ccco4)cnc32)cc1	dFosB act-1 22 | dFosB act-2 inactive
O=C(N/N=C/c1ccccc1Br)c1ccc(CSc2cccc3cccnc23)cc1	dFosB act-1 28 | dFosB act-2 inactive
Cc1ccc(Cn2nc3c4cc(F)ccc4n(Cc4ccc(F)cc4)cc-3c2=O)cc1	none
CCOc1cccc(/C=N/NC(=O)c2cc(C3CC3)[nH]n2)c1O	none
Cc1c(C(=O)Nc2ccc(-c3nnc4n3CCCCC4)cc2)oc2c1ccc1ccccc12	dFosB act-1 32 | dFosB act-2 inactive
CCC(C)(C(=O)NC1CCCC1)N(C(=O)CC1NC(=O)NC1=O)c1c(C)n(C)n(-c2ccccc2)c1=O (centres undefined)	none (no result: CAL PDZ FP-2)
Cc1ccc(S(=O)(=O)N2CCN(C(=O)COC(=O)c3cccnc3Cl)CC2)c(C)c1	none
O=C(N/N=C/c1cccnc1)c1cccc(NC(=O)c2ccc(Cl)cc2)c1	dFosB act-1 32.0 | dFosB act-2 inactive
Cc1sc2nc(SCC(=O)Nc3ccc(S(N)(=O)=O)cc3)[nH]c(=O)c2c1C	CAL PDZ FP-2 44, dFosB act-1 101 | dFosB act-2 inactive
Cc1cccc(C2c3[nH]c4ccccc4c3CCN2Cc2cccn2-c2ncccn2)c1 (centres undefined)	none
O=C(Nc1ccc(NC(=O)c2cccs2)cc1)c1cccnc1	none
NS(=O)(=O)c1ccc(CCNC(=O)COC(=O)/C=C/c2ccc(Cl)cc2)cc1	dFosB act-1 21 | dFosB act-2 inactive
COc1ccc(/C=N/NC(=O)c2ccc(COc3cccc4cccnc34)cc2)cc1OC	dFosB act-1 19 | dFosB act-2 inactive
Cc1cc(-n2c(SCC(=O)NCCC3=CCCCC3)nc3n[nH]c(C)c3c2=N)ccc1Cl	none
Cc1ccc(-n2ncc3c(=O)[nH]c(SCC(=O)N4CC(=O)Nc5ccccc54)nc32)cc1	none
CC(C)NC(=O)Nc1ccc2c(c1)C(=O)N([C@H](C)CO)C[C@H](C)[C@@H](CN(C)Cc1ccc3c(c1)OCO3)OCCCC[C@@H](C)O2	none (no result: CAL PDZ FP-1, CAL PDZ FP-2, NTR1 ag, dFosB act-1)
NC(=O)Cn1c(=O)n(CCc2ccccc2)c(=O)c2c3c(sc21)CCCC3	none (no result: CAL PDZ FP-2)
CN1CCN(CCCN2c3ccccc3Sc3ccc(Cl)cc32)CC1	none
Cc1cccc(-n2ncc3c(=O)[nH]c(SCC(=O)N4CC(=O)Nc5ccccc54)nc32)c1	CAL PDZ FP-2 37, dFosB act-1 47 | dFosB act-2 inactive
CC[C@]1(C(=O)OC)[C@H]2C(=O)N(Cc3ccccc3)C(=O)[C@H]2[C@H]2CN=C(SCC3CC3)N21	none
COc1ccc2oc(C(=O)OCC(=O)Nc3cc(S(=O)(=O)N4CCOCC4)ccc3C)c(C)c2c1	dFosB act-1 38 | dFosB act-2 inactive
O=C(/C=C/c1ccc([N+](=O)[O-])cc1)Oc1ccc(/C=N/NC(=O)c2ccncc2)cc1	dFosB act-1 26.3 | dFosB act-2 inactive
COc1ccc(-c2nc(-c3ccc(NC(=O)c4ccc(Br)o4)cc3)no2)cc1OC	none (no result: CAL PDZ FP-1)
CC(=O)Oc1cccc(N2C(=O)c3ccc(C(=O)Nc4c[nH]c(=O)[nH]c4=O)cc3C2=O)c1	dFosB act-1 20.3 | dFosB act-2 inactive
Cc1ccc(OCC(=O)N2CCc3ccccc32)cc1	none
CC(C)C(OC(=O)c1cc2c(s1)CCCCC2)C(=O)NC(N)=O (centres undefined)	dFosB act-1 26 | dFosB act-2 inactive
CCOC(=O)C1=C(CS(=O)(=O)c2ccccc2)NC(=O)NC1c1ccccc1OC (centres undefined)	none
COc1cccc(-n2nnc3c(=O)n(CC(=O)Nc4ccc(C)cc4)cnc32)c1	dFosB act-1 27 | dFosB act-2 inactive
O=C(NN=Cc1ccc([N+](=O)[O-])cc1)c1ccncc1	none (no result: NTR1 ag)
O=C(CCSc1ccccc1)NCC1CCCO1 (centres undefined)	none
Cc1nc(NC(=O)/C=C/c2ccccc2)sc1C(=O)Nc1ccccc1Cl	CAL PDZ FP-2 inconclusive, dFosB act-1 39 | dFosB act-2 inactive
O=C1CC(=C2c3ccccc3-c3ccccc32)C(=O)N1CCCCN1CCN(c2ccccc2)CC1	dFosB act-1 33 | dFosB act-2 inactive
CCCCn1c(SCC(=O)N(CC)C2CCS(=O)(=O)C2)nc2cc(S(N)(=O)=O)ccc21 (centres undefined)	none
Cc1ccc2[nH]c3c(=O)n(CC(=O)NCCCN4CCN(c5ccc(F)cc5)CC4)ncc3c2c1	none
O=C(NNC(=O)c1cccc(S(=O)(=O)N2CCN(c3ccccc3)CC2)c1)c1ccc(Cl)cc1	dFosB act-1 58 | dFosB act-2 inactive
CC1(C)c2ccccc2N(CC(N)=O)C12C=Cc1ccccc1O2 (centres undefined)	none
Cc1occc1C(=O)N/N=C/c1ccc(OCc2ccccc2)cc1	dFosB act-1 30 | dFosB act-2 inactive
Cc1ccc(C(=O)N2CCOCC2)cc1[N+](=O)[O-]	none
CC(=O)N1C[C@H]2CON(C)[C@H]2C[C@H]1c1ccc(-c2ccc(C#N)cc2)cc1	none (no result: CAL PDZ FP-1, CAL PDZ FP-2, NTR1 ag, dFosB act-1)
COC(=O)C(C)n1cnc2c(nnn2-c2cccc(OC)c2)c1=O (centres undefined)	none (no result: CAL PDZ FP-2)
O=C(CCNC(=O)c1ccc([N+](=O)[O-])cc1)NC1CCCc2ccccc21 (centres undefined)	none
CCN(CC(=O)NCc1cccs1)C(=O)c1ccc(NS(=O)(=O)c2cccc([N+](=O)[O-])c2)cc1	none
O=C(NNC(=O)c1c(O)c2ccccc2[nH]c1=O)c1ccccc1Br	dFosB act-1 52 | dFosB act-2 inactive
O=C(N/N=C/c1cccc(O)c1)c1ccc(COc2cccc3cccnc23)cc1	dFosB act-1 33 (no result: CAL PDZ FP-2) | dFosB act-2 inactive
CCOc1ccc(-c2cc(NC(=O)Cn3ncc4c3-c3ccccc3OC4)on2)cc1OCC	dFosB act-1 39 (no result: CAL PDZ FP-2) | dFosB act-2 inactive
O=C(COc1ccccc1C(=O)O)Nc1nc2ccc([N+](=O)[O-])cc2s1	dFosB act-1 25 | dFosB act-2 inactive
CCS(=O)(=O)c1nc(S(=O)(=O)c2ccc(C)cc2)c(N2CCCCCC2)s1	none (no result: CAL PDZ FP-1, CAL PDZ FP-2, NTR1 ag, dFosB act-1)
O=C(Nc1ccc2nc3n(c(=O)c2c1)CCCC3)c1cncc(Br)c1	none
CCOc1ccc(/C=N/NC(=O)c2cc3ccccc3cc2OC)cc1	dFosB act-1 19 | dFosB act-2 inactive
CC(=O)c1ccc(OCC(O)CN2CCN(CCN3C(=O)c4cccc5cccc(c45)C3=O)CC2)cc1 (centres undefined)	dFosB act-1 37.6 | dFosB act-2 inactive
Cc1ccc2nc3c(c(Nc4ccc5c(c4)OCCO5)c2c1)CCC3	dFosB act-1 30 | dFosB act-2 inactive
Cc1[nH]nc2nc(SCC(=O)NCCC3=CCCCC3)n(-c3ccc(Br)cc3)c(=N)c12	dFosB act-1 66 | dFosB act-2 inactive
Cc1cc(C)c2c3c(oc2n1)C(=O)N(c1cccc(Cl)c1)CC(=O)N3	none
